From ChEMBL document CHEMBL1156826, “Multifunctional antioxidants for the treatment of age-related diseases” (J Med Chem, 2010) come the findings set out here.

A short description of experiment [1]: Binding affinity to Ca(2+) ions assessed as percent parent peaks remaining by electrospray ionization mass spectrometry. Also noted: concentration or dose not given beside the values. A digest of the protocol:
(§1)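 Metal ion stocks (1 mM in double-distilled water) were prepared from ammonium iron(II) sulfate, iron(III) nitrate, copper(I) chloride, copper(II) chloride, zinc chloride, magnesium chloride or calcium chloride. Each was mixed with compound at metal:compound ratios of 10:1, 1:1 and 1:10, keeping the final compound concentration at 50 μM.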

Experiment [2] can be described thus: Binding affinity to Fe(3+) ions assessed as percent parent peaks remaining by electrospray ionization mass spectrometry. The arrangement: concentration or dose not given beside the values. The procedure, abridged:
as §1

Experiment [3] is described as follows: Binding affinity to Cu(1+) ions assessed as percent parent peaks remaining by electrospray ionization mass spectrometry. The arrangement: concentration or dose not given beside the values. A digest of the protocol:
as §1

Experiment [4] in a line: Binding affinity to Mg(2+) ions assessed as percent parent peaks remaining by electrospray ionization mass spectrometry. The arrangement: concentration or dose not given beside the values. A digest of the protocol: as §1
The nature of experiment [5]: Binding affinity to Zn(2+) ions assessed as percent parent peaks remaining by electrospray ionization mass spectrometry. Also noted: concentration or dose not given beside the values. A digest of the protocol:
as §1

Experiment [6] is described as follows: Binding affinity to Fe(2+) ions assessed as percent parent peaks remaining by electrospray ionization mass spectrometry. The arrangement: concentration or dose not given beside the values. A digest of the protocol: as §1
Experiment [7] deals with SRA1. Kind of experiment: Cytoprotection in human SRA1 cells assessed as protection against H2O2-induced cell death after 2 hrs by MTS assay. Format: functional, cell-based. The procedure, abridged:
(§2)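 Cells are seeded at 1 × 10⁴ per well and pre-treated 1 hr in FBS-free medium with 100 μM compound, then given 1 mM H2O2, or 1 mM H2O2 plus 1 mM iron(II) chloride (Fenton), for 2 hr. After a PBS wash, MTS is added in blank medium for 1.5 hr at 37 °C and read at 490 nm. Results are normalized to cells without H2O2 (100%), mean ± SD of three experiments.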
(In general: Tetrazolium dyes change colour on reduction, which living cells bring about.)

In experiment [8] the test system is SRA1. Kind of experiment: Antioxidant activity in human SRA1 cells assessed as inhibition of H2O2-induced reduction of cellular glutathione level after 2 hrs by DTNB method. Format: functional, cell-based. A digest of the protocol: (§3)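 Cells are pre-incubated 1 hr in FBS-free medium with 100 μM compound, then given 1 mM H2O2, or 1 mM H2O2 plus 1 mM iron(II) chloride (Fenton), for 2 hr. Cells are washed with PBS, scraped and homogenized; supernatant protein is measured by Bradford. Homogenate is deproteinized with 20% TCA, and GSH is read at 412 nm (DTNB). Values are nmol GSH/mg protein, normalized to unexposed cells (100%), in triplicate.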

Experiment [9] in a line: Binding affinity to Cu(2+) ions assessed as percent parent peaks remaining by electrospray ionization mass spectrometry. Also noted: concentration or dose not given beside the values. The procedure, abridged: as §1
In experiment [10] the test system is HAh. The experiment in a line: Antioxidant activity in human HAh cells assessed as inhibition of Fenton's reagent-induced reduction of cellular glutathione level after 2 hrs by DTNB method. In kind it is functional, cell-based. The procedure, abridged: as §3
Experiment [11] deals with ARPE-19. Kind of experiment: Cytoprotection in human ARPE19 cells assessed as protection against Fenton's reagent-induced cell death after 2 hrs by MTS assay. In kind it is functional, cell-based. The procedure, abridged:
as §2

In experiment [12] the test system is ARPE-19. The experiment in a line: Antioxidant activity in human […] cells assessed as inhibition of Fenton's reagent-induced reduction of cellular glutathione level after 2 hrs by DTNB method. In kind it is functional, cell-based. A digest of the protocol:
as §3

The test system of experiment [13] is SRA1. The experiment in a line: Antioxidant activity in human SRA1 cells assessed as inhibition of Fenton's reagent-induced reduction of cellular glutathione level after 2 hrs by DTNB method. In kind it is functional, cell-based. A digest of the protocol: as §3
Experiment [14] has as its system HAh. The experiment in a line: Cytoprotection in human HAh cells assessed as protection against Fenton's reagent-induced cell death after 2 hrs by MTS assay. Format: functional, cell-based. A digest of the protocol:
as §2

The test system of experiment [15] is SRA1. The experiment in a line: Cytoprotection in human SRA1 cells assessed as protection against Fenton's reagent-induced cell death after 2 hrs by MTS assay. In kind it is functional, cell-based. The procedure, abridged:
as §2

Activity calls are given as the source filed them. No cut-off for these calls is given here.

For `CN(C)S(=O)(=O)N1CCN(c2ncccn2)CC1`, the Activity in [1], in experiment [2], in [3], in experiment [4], in experiment [5] and in experiment [6] was 100% throughout. In addition, the Activity in experiment [9] came out at 100%. The result in [7] and in experiment [8] was inactive.
Consider `COc1cc(OC)nc(N2CCN(S(=O)(=O)N(C)C)CC2)n1`, for which the Activity in experiment [1], in [2], in experiment [3], in [4], in experiment [5] and in experiment [6] was 100% each time. For the same molecule, the Activity in [9] is 100%. Besides, the outcome in [7] and in [8] was inactive.
With `COc1cc(OC)nc(N2C(=O)CN(S(=O)(=O)N(C)C)CC2=O)n1`, the Activity in experiment [1] amounted to 100%; in experiment [2] it was 7.6%; in [3], 4.1%; in experiment [4] it was 100%; in experiment [5], 13.8%; in experiment [6] it was 7.3%. In addition, the Activity in experiment [9] stood at 3.4%. The outcome in [10], in experiment [11], in experiment [12], in experiment [13] and in experiment [14] was Active. The outcome in [7] and in experiment [8] was inactive.
For `COc1nc(N2CCN(S(=O)(=O)N(C)C)CC2)nc(OC)c1O`, the Activity in experiment [1], in experiment [2], in experiment [3], in experiment [4], in [5] and in experiment [6] was 100% in each case. The Activity in [9] turned out to be 100%. Further, the outcome in [15], in experiment [10], in experiment [7], in experiment [11], in experiment [12] and in experiment [8] was Active. The outcome in experiment [14] was Active.
As for `COc1nc(N2C(=O)CN(S(=O)(=O)N(C)C)CC2=O)nc(OC)c1O`, the Activity in [1] was 100%; in [2], 8.2%; in [3] it was 4%; in [4], 100%; in [5], 14.6%; in [6] it was 7.5%. Besides, the Activity in experiment [9] amounted to 3.6%. The outcome in experiment [15], in [10], in experiment [7], in [11], in experiment [12] and in experiment [8] was Active. In addition, the outcome in experiment [13] and in [14] was Active.
As to `CN(C)S(=O)(=O)N1CC(=O)N(c2ncc(O)cn2)C(=O)C1`, the Activity is 100% in experiment [1]; 8.2% in experiment [2]; 4.2% in experiment [3]; 100% in experiment [4]; 12.7% in experiment [5]; 6.9% in [6]. In addition, in experiment [9], the Activity was determined as 3%. In addition, the result in experiment [15], in [10], in [7], in experiment [11], in [12] and in [8] was Active. Also, the outcome in experiment [13] and in experiment [14] was Active.
`CN(C)S(=O)(=O)N1CC(=O)N(c2ncccn2)C(=O)C1`: the Activity in experiment [1] is 100%; in [2], 10%; in experiment [3], 3.6%; in [4], 100%; in experiment [5], 15.3%; in [6] it was 8.1%. In [9], the Activity came out at 4.4%. For the same molecule, the outcome in [10], in experiment [11], in experiment [12], in experiment [13] and in experiment [14] was Active. For the same molecule, the outcome in experiment [7] and in experiment [8] was inactive.
In the case of `CN(C)S(=O)(=O)N1CCN(c2ncc(O)cn2)CC1`, the Activity in experiment [1], in [2], in [3], in [4], in [5] and in [6] was 100% each time. Besides, the Activity in experiment [9] amounted to 100%. Further, the outcome in [15], in experiment [10], in experiment [7], in experiment [11], in experiment [12] and in experiment [8] was Active. Further, the result in [14] was Active.
Take `Cc1c(C)c2c(c(C)c1O)CCC(C)(C(=O)O)O2` (stereo unspecified): the outcome in experiment [10] and in [7] was Active.
